Measurements from ChEMBL document CHEMBL2424641, “Synthesis and evaluation of novel radioligands for positron emission tomography imaging of the orexin-2 receptor” (J Med Chem, 2013).
The source made the active and inactive calls. The calls are words filed in the database; no cut-off is given here.

How the values were obtained:
[1] = test system: Cerebellum; test: Drug uptake in P-gp-knockout rat cerebellum at 78.7 to 189.8 MBq, iv after 90 mins by PET analysis in presence of 10 mg/kg, po unlabeled compound; type: ADME, organism-based; parameters: dose 10 mg/kg, route oral; settings: in vivo, 1.5 h
Summary of the method: (§1)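 Male Mdr1a-knockout rats (410−500 g) under 1.5% isoflurane at 37 °C; [11C] tracer 78.7−189.8 MBq by tail vein. 90 min list-mode microPET scan with filtered back-projection; ROIs drawn on MRI template; decay-corrected %ID/mL, n = 3. Blocking: unlabeled compound 10 mg/kg po in 5% DMSO/10% cremophor in 10 mM HCl, given 1 h before tracer.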

[2] = test system: Thalamus; test: Drug uptake in P-gp-knockout rat thalamus at 78.7 to 189.8 MBq, iv after 90 mins by PET analysis; type: ADME, organism-based; settings: in vivo, 1.5 h; summary of the method: as §1
[3] = target: T1, Orexin receptor type 2 (Rattus norvegicus) (UniProt P56719); test: Binding affinity to OX2 receptor in rat brain neocortex layer 6 at 3.6 nM by autoradiography in presence of EMPA; type: tissue-based; settings: tested as the 11C-labelled form
T1 sequence (whole entry): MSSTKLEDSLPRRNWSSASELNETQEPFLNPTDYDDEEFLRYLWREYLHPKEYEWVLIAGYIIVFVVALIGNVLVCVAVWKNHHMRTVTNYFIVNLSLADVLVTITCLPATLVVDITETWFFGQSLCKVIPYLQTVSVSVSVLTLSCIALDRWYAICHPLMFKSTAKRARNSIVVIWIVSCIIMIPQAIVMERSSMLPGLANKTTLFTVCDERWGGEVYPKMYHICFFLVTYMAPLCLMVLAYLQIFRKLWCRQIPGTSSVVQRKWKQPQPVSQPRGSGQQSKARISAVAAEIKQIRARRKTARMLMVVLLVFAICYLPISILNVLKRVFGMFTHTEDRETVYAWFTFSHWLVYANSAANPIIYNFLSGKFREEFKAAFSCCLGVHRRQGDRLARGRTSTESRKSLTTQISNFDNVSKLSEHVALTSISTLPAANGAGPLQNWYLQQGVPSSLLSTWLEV

[4] = target: T1, Orexin receptor type 2 (Rattus norvegicus); test: Binding affinity to OX2 receptor in coronal rat hypothalamus at 2.5 nM by autoradiography; settings: tested as the 11C-labelled form
Summary of the method: (§2)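 Rat brain sections (20 μm) preincubated 20 min at rt in 25 mM HEPES pH 7.4 with 5 mM MgCl2 and 1 mM CaCl2, then incubated 60 min at rt with 11C radioligand; nonspecific binding with 10 μM unlabeled compound. Sections washed three times in cold water, dried, exposed to imaging plate 1 h alongside calibrated radioactive standards.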

[5] = Ratio of flux ratio in pig LLC cells expressing MDR1 to flux ratio on pig LLC-PK1 cells; type: ADME, cell-based, Sus scrofa
Summary of the method: (§3)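 LLC-PK1 and LLC-MDR1 monolayers, 5 days post-seeding, preincubated 2 h at 37 °C in HBSS/10 mM HEPES. Compound added apically or basally, 2 h at 37 °C; opposite side assayed by LC-MS. Papp = Q/t/C0/A; FR = Papp(b→a)/Papp(a→b); corrected FR = FR(LLC-MDR1)/FR(LLC-PK1).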

[6] = test system: LLC-PK1; test: Flux ratio of permeability from apical to basolateral to basolateral to apical side in pig LLC-PK1 cells after 2 hrs; type: ADME, cell-based, Sus scrofa; settings: llc-pk1, 2 h; summary of the method: as §3
[7] = test system: Hippocampus; test: Drug uptake in P-gp-knockout rat hippocampus at 78.7 to 189.8 MBq, iv after 90 mins by PET analysis; type: ADME, organism-based; settings: in vivo, 1.5 h; summary of the method: as §1
[8] = Drug uptake in P-gp-knockout rat neocortex at 78.7 to 189.8 MBq, iv after 90 mins by PET analysis; type: ADME, organism-based; settings: in vivo, 1.5 h; summary of the method: as §1
[9] = target: Melatonin receptor type 1A (Homo sapiens) (UniProt P48039); test: Antagonist activity at melatonin MT1A receptor (unknown origin) expressed in HEK 293 cells coexpressing Gqi5 chimeric G-protein after 1 hr by fluorescence-based analysis; type: cell-based
Melatonin receptor type 1A (Homo sapiens), sequence (P48039 whole entry): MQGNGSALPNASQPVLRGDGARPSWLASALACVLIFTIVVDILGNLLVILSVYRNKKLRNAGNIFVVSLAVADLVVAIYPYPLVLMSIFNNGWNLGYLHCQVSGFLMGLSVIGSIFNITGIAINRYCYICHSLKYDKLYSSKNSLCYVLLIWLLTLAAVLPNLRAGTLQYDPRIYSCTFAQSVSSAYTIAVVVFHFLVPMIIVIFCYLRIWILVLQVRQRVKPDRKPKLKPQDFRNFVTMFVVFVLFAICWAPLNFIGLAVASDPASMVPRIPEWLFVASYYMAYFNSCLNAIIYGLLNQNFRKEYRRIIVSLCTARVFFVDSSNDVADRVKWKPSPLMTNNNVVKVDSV
Summary of the method: (§4)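 HEK293 cells stably expressing target GPCR with Gqi5 chimeric G-protein, seeded on collagen I plates and cultured overnight; calcium dye loaded 1 h at 37 °C. Compound at final 3, 10, 30 μM preincubated 1 h at rt, then reference agonist added at EC20 or EC80; Ca2+ fluorescence read in real time.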

[10] = target: Cannabinoid receptor 1 (Homo sapiens) (UniProt P21554); test: Antagonist activity at cannabinoid CB1 receptor (unknown origin) expressed in HEK 293 cells coexpressing Gqi5 chimeric G-protein after 1 hr by fluorescence-based analysis; type: cell-based; summary of the method: as §4
Cannabinoid receptor 1 (Homo sapiens), sequence (P21554 whole entry): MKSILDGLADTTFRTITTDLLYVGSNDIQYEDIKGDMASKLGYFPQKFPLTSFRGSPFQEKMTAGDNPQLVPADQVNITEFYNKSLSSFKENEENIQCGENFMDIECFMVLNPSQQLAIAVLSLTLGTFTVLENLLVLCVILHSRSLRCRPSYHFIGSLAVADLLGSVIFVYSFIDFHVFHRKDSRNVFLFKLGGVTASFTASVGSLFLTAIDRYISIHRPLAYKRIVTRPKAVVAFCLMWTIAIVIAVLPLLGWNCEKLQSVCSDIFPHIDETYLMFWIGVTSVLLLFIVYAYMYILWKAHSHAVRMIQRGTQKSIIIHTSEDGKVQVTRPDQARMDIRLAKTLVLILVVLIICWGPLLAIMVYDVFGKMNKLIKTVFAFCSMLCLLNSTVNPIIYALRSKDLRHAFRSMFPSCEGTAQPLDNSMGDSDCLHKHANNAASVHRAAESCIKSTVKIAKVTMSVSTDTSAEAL

[11] = target: T1, Orexin receptor type 2 (Rattus norvegicus); test: Binding affinity to OX2 receptor in rat brain neocortex layer 6 at 3.6 nM by autoradiography in presence of suvorexant; type: tissue-based; settings: tested as the 11C-labelled form
[12] = target: T1, Orexin receptor type 2 (Rattus norvegicus); test: Binding affinity to OX2 receptor in coronal rat brain neocortex layer 6 at 2.5 nM by autoradiography; type: tissue-based; settings: tested as the 11C-labelled form; summary of the method: as §2
[13] = Octanol-phosphate buffer partition coefficient, log D of the compound at pH 7.4 by Shake flask method; type: physicochemical
Summary of the method: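 [11C]-labelled compound (about 200 000 cpm) in n-octanol and 0.1 M PBS pH 7.4, vortexed 3 min at rt and centrifuged; weighed aliquots of each phase γ-counted, with the organic layer repartitioned until stable. log D = log(cpm/g octanol ÷ cpm/g PBS); triplicate.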

[14] = Flux ratio of permeability from apical to basolateral to basolateral to apical side in pig LLC cells expressing MDR1 after 2 hrs; type: ADME, cell-based, Sus scrofa; summary of the method: as §3
[15] = target: T2, Orexin receptor type 2 (Homo sapiens, UniProt O43614); test: Displacement of [125I]-orexin-A from human OX2 receptor expressed in CHO cells after 30 mins by liquid scintillation counting analysis; type: cell-based
T2 sequence (O43614 whole entry): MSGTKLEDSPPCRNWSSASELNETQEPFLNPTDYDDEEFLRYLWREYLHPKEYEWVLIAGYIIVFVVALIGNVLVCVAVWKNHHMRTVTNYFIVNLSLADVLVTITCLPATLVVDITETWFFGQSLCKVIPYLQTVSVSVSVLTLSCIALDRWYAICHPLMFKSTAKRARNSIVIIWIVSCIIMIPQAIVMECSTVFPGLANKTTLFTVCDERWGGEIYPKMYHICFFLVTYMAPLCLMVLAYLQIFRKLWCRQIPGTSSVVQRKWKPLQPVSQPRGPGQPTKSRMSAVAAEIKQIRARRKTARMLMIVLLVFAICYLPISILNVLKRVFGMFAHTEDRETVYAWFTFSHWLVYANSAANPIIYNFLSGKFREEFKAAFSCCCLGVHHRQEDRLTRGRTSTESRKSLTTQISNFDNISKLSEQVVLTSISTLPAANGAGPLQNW
Summary of the method: (§5)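 CHO membranes expressing human OX1R or OX2R (5 μg protein) incubated 30 min at rt with compound and [125I]-orexin A (2 nM stock) in HEPES buffer pH 7.5 with MgCl2, CaCl2, BSA. Nonspecific binding with 10 μM orexin A. Wells washed with HEPES/525 mM NaCl and DPM counted. % inhibition from test, control and nonspecific counts; mean of three wells.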

[16] = target: T3, Orexin/Hypocretin receptor type 1 (Homo sapiens, UniProt O43613); test: Displacement of [125I]-orexin-A from human OX1 receptor expressed in CHO cells after 30 mins by liquid scintillation counting analysis; type: cell-based; summary of the method: as §5
T3 sequence (O43613 whole entry): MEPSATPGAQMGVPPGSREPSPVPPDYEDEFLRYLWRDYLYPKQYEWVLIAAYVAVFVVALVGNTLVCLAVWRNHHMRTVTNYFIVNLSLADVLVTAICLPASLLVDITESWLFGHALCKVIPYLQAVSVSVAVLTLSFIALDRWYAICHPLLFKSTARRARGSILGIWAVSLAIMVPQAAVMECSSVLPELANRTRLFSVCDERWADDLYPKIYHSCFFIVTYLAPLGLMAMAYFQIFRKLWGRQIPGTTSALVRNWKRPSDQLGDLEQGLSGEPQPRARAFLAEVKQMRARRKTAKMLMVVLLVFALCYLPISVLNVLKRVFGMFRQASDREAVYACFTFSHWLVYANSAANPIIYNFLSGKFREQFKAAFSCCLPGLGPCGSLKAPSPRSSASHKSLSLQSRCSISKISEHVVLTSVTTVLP

[17] = target: T1, Orexin receptor type 2 (Rattus norvegicus); test: Binding affinity to OX2 receptor in coronal rat neocortex layer 6 at 2 nM by autoradiography; settings: tested as the 11C-labelled form; summary of the method: as §2
[18] = target: T1, Orexin receptor type 2 (Rattus norvegicus); test: Binding affinity to OX2 receptor in coronal rat hypothalamus at 2 nM by autoradiography; settings: tested as the 11C-labelled form; summary of the method: as §2
[19] = HEK293, tested as the 11C-labelled form

Structure (SMILES): COCc1nc(C)ncc1OC[C@@]1(c2cccc(F)c2)C[C@H]1C(=O)Nc1ccc(F)cn1
- Drug uptake [1]: Active
- Drug uptake [2]: Active
- Activity [3]: inactive
- Activity [4]: Active
- Ratio [5]: 3.11
- Ratio [6]: 0.84
- Drug uptake [7]: Active
- Drug uptake [8]: Active
- Activity ([9]; HEK293): Active
- Activity [9, 19]: Active
- Activity ([10]; HEK293): Active
- Activity [10, 19]: Active
- Activity [11]: inactive
- Activity [12]: Active
- logD [13]: 2.97
- Ratio [14]: 2.61
- Ki [15]: 1 nM
- Ki [16]: 1 nM
- Activity [17]: Active

Structure (SMILES): COc1cc(NC(=O)[C@@H]2C[C@@]2(COc2cnc(C)nc2C)c2cccc(F)c2)ncc1F
- Activity [18]: Active
- Ratio [5]: 2.06
- Ratio [6]: 1.19
- Activity [12]: Active
- logD [13]: 2.93
- Ratio [14]: 2.45
- Ki [15]: 2 nM
- Ki [16]: 3 nM
- Activity [17]: Active

Structure (SMILES): COc1nc(NC(=O)[C@@H]2C[C@@]2(COc2cnc(C)nc2C)c2cccc(F)c2)ccc1F
- Ratio [5]: 1.21
- Ratio [6]: 0.81
- logD [13]: 3.6
- Ratio [14]: 0.98
- Ki [15]: 2 nM
- Ki [16]: 12 nM
